This passage reports Kd results from BindingDB's records for doi:10.1016/j.bmc.2011.09.065 (2011).

The Kd is the concentration at which binding is half-saturated. High values mean a looser complex, low ones a tighter complex.

Chain of Amyloid-beta precursor protein (P05067 whole entry): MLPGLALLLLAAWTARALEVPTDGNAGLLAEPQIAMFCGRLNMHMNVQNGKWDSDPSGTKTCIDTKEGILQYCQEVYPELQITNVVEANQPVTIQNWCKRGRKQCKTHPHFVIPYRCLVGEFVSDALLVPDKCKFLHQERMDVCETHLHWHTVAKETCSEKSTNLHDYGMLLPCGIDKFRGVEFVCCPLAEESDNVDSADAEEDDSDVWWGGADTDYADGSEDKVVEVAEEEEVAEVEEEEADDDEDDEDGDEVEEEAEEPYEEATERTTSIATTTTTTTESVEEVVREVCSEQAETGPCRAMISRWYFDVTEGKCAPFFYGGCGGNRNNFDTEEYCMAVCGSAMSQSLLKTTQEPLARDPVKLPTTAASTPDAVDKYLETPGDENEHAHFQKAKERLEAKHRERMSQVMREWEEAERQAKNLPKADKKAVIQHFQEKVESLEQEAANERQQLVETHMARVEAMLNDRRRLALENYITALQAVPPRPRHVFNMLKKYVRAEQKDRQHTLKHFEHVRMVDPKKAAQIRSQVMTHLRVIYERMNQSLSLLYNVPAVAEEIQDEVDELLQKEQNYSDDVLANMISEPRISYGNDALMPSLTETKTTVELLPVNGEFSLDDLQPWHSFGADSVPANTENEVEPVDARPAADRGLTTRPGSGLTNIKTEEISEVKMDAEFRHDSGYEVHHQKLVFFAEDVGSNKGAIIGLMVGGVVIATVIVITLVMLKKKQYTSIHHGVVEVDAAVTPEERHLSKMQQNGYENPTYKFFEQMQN

The assay concerns the target Amyloid-beta precursor protein (Homo sapiens, UniProt P05067). The assay is described as follows: Binding affinity to human amyloid beta (1 to 42) fibril by fluorescence intensity assay. The procedure, abridged:
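Fibrils grown from human insulin (3 mg/mL, Tris-HCl 50 mM pH 3), E. coli-expressed human α-syn (3 mg/mL, pH 7.4) or Aβ(1–42) (0.5 mg/ml, 1% NH4OH). Fibril level taken as supernatant protein depletion. Plate-reader intensity read at each ligand's maximal excitation/emission wavelengths, dye blanks subtracted. Kd from single-site saturation fit.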
For the molecule `CN(CCF)c1ccc(/C=C/c2nc3ccccc3s2)cc1`, the affinity, expressed as Kd, was 91 nM.
The value for `CN(CCF)c1ccc(/C=C\c2nc3ccccc3o2)cc1` was 167 nM; that for `CN(CCF)c1ccc(/C=C/c2nc3ccccc3n2C)cc1` was 192 nM; that for `CN(CCF)c1ccc(/C=C/c2nc3ccccc3o2)cc1` was 222 nM.
With `CN(CCF)c1ccc(/C=C\c2nc3ccccc3s2)cc1`, the Kd came out at 42 nM.
`CN(CCF)c1ccc(/C=C\c2nc3ccccc3n2C)cc1` gave a Kd of 286 nM.
With `CN(CCF)c1ccc(/C=C/c2nc3ccccc3[nH]2)cc1` the figure was 278 nM.
